# Screening results as filed in PubChem BioAssay.
# Sampled rows, rich in hits. Any-hit rate of the full collection: about 1.7%.
# EBNA-1 inhibitor = blocks EBNA-1 binding to DNA; EBNA-1 DNA binding, fluorescence polarization; inhibition, % at 14.8 µM; 0.34% of 300,000 active; in the data active means inhibition above about 28%
# MEX-5 binding = C. elegans MEX-5 TCR-2 RNA binding activity. Q9XUB2. 0.38% of 300,000 active. activity score (negative = inhibition of binding), % at 10 µM. MEX-5/FITC-TCR2 RNA binding, fluorescence polarization; hits give low values;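 active means inhibition past about -25% in most replicates, and total fluorescence under double the plate's negative control median, limit read from the data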;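 further: 0% = DMSO and -100% = 5 µM competing unlabeled TCR2 RNA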
# Target sequence (Q9XUB2 whole entry, looked up): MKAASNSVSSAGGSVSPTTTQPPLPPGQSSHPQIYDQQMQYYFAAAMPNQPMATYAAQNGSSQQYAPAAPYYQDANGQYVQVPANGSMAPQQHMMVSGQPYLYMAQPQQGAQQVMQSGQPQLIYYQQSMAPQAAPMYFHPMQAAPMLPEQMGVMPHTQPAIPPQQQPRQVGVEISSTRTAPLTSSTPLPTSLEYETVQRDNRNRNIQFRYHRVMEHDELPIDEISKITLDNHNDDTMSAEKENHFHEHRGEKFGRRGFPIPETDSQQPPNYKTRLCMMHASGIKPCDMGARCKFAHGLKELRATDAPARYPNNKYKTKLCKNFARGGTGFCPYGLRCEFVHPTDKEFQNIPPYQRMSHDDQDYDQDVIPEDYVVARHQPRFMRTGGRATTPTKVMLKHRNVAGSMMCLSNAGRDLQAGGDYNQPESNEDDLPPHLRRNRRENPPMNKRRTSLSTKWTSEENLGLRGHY
# core dimer inh = HCV core protein dimerization inhibition. TR-FRET GST/Flag-core106 dimerization, 1536-well. inhibition, % at 5 µM. 0.33% of 300,000 active;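 active means inhibition above the mean of all tested compounds plus 3 SD, set per screening campaign, cut at about 45% in these data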
#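 test system = GST/Flag-tagged HCV core106 proteins | probe or stimulus = Eu donor and XL665 acceptor anti-tag antibodies | times = compound-protein-antibody incubation 4 h at 22.5 °C | signal = TR-FRET, excitation 340 nm, emission 617 and 671 nm | measure = percent inhibition of core106 dimerization signal | controls = wells lacking GST-core106 and wells with excess unlabelled core106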
# ZTA DNA inh = counter-screen for EBNA-1 inhibitors: inhibitors of Epstein-Barr virus ZTA | P03206 | ZTA-DNA binding, fluorescence polarization | inhibition, % at 11 µM | 0.15% of 320,000 active | AID 2234; in the data active means inhibition above about 33%
# EBV gp42 block = inhibitors of Epstein-Barr virus glycoprotein 42 | Q1HVG2 | Fluorescence polarization binding assay, mP read-out | inhibition, % (tested at 21.74 µM) | 0.42% of 220,000 active; in the data active means inhibition above about 50%
# NS3 helicase inh = inhibitors of Hepatitis C virus NS3 helicase | inhibition, % at 10.9 µM | NS3 helicase DNA unwinding, Cy5 molecular beacon fluorescence | 0.56% of 290,000 active;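 active means inhibition above the mean of all tested compounds plus 3 SD, set per campaign, cut at about 35% in these data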;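 further: 0% = DMSO wells and 100% = thioflavine S control wells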
#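 System: Hepatitis C virus NS3 helicase domain fragment enzyme | Reagent: Annealed dual-labelled DNA beacon duplex, ATP-started | Compound dosing: 10.9 µM single point, 0.8% DMSO | Incubation: 1 h reaction at 25 °C, ATP-initiated | Technique: Cy5 fluorescence | Evaluation: Percent inhibition from t60/t0 fluorescence ratio | Benchmarks: Low DMSO, high thioflavine S at 110 µM | Replication: Singlicate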
# NS3 helicase cf = confirmation of Hepatitis C virus NS3 helicase inhibitors | shares compounds with NS3 helicase inh | NS3 helicase DNA unwinding, Cy5 molecular beacon fluorescence | inhibition, % at 10.9 µM | 31% of 1,600 active | AID 1943;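 active means inhibition above the mean of all tested compounds plus 3 SD, cutoff set per campaign, cut at about 36% in these data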
# FID counter trip = intercalator displacement, NS3 helicase counter-screen. AID 1945. DNA fluorescent intercalator displacement, fluorescence. 4% of 1,600 active. shares compounds with NS3 helicase inh. inhibition, % at 7.9 µM; in the data active means inhibition above about 37%;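 further: 0% = vehicle and 100% = reference compound; higher means more displacement of ethidium bromide from the DNA hairpin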
# * = called active by the depositor; · = not tested or not shown.
SMILES,EBNA-1 inhibitor,MEX-5 binding,core dimer inh,ZTA DNA inh,EBV gp42 block,NS3 helicase inh,NS3 helicase cf,FID counter trip
O=C(O)c1cccnc1SCc1cccc(Br)c1,10.7,3.2,-2.6,5.8,·,37.6*,-13.1,26.6
Cc1sc2nc(SCC(=O)NCc3ccco3)n(C)c(=O)c2c1C,0.0,1.3,-0.7,5.8,-2.4,-3.2,·,·
CC(C)c1ccc(NC(=O)c2ccccc2NC(=O)C2CC=CCC2C(=O)O)cc1 (stereo unspecified),·,·,·,·,·,13.4,·,·
O=C(O)CCC(=O)N1N=C(c2c(-c3ccccc3)c3cc(Cl)ccc3[nH]c2=O)CC1c1cccs1 (stereo unspecified),8.3,2.1,8.6,5.8,4.2,36.6*,90.3*,-8.7
O=c1c2ccccc2sc2nc(C3CCCCC3)n(Cc3ccco3)c(=O)c12,·,-0.7,·,·,22.8,39.6*,26.7,-8.8
Cc1ccc(CNC(=O)CN(C)C2=NS(=O)(=O)c3ccccc32)cc1,·,·,·,7.8,·,·,·,·
CCc1nnc(NS(=O)(=O)c2ccc(NC(=S)NC(=O)c3ccccc3)cc2)s1,5.0,-4.6,1.1,17.7,-12.2,45.5*,65.5*,-3.3
O=C(COC(=O)c1cc(F)cc(F)c1)NCCCc1ccccc1,0.5,-1.6,3.0,-4.4,·,-13.7,·,·
Cc1nnc(SCC2=C(C(=O)O)N3C(=O)C(NC(=O)C(C)n4nc(C(F)(F)F)cc4C)C3SC2)s1 (stereo unspecified),-5.5,-3.4,4.4,-1.0,-8.5,39.9*,29.9,-22.0
CCCCC(=O)NC(=S)Nc1cc(C(=O)O)ccc1Cl,-2.9,1.7,-4.0,-3.5,-13.7,54.6*,-16.9,1.4
Cc1ccc(N=C2NC(=O)/C(=C/C=C/c3ccco3)S2)cc1,2.2,2.4,59.2*,-3.7,-16.4,114.4*,8.9,3.2
O=C(NC(Cc1ccccc1)C(=O)N1CCN(c2ccccn2)CC1)c1ccco1 (stereo unspecified),6.2,2.4,0.9,-11.8,-4.6,48.6*,-11.1,-17.1
O=C(Nc1ccccc1)[C@@H]1[C@@H]2C(=O)N(c3ccc(F)cc3)C(=O)[C@@H]2[C@H]2C=CC=NN21,1.2,-2.0,3.4,-11.6,-23.2,60.6*,-19.3,-7.4
CC(C)CC(=O)Nc1ccc2c(c1)nc(CCN1CCOCC1)n2C,1.1,1.0,3.9,0.5,·,6.1,·,·
Cc1sc2c(c1C)C(O)=C(C(=O)Nc1ccccc1)S(=O)(=O)N2C,-7.1,-0.3,-1.7,0.6,-14.0,43.9*,59.5*,-4.2
Cc1cc(F)ccc1S(=O)(=O)Nc1ncnc2sc3c(c12)CCC3,-5.8,-0.8,5.4,7.5,-6.6,39.4*,13.9,-11.6
CC1CCCC2(C1)NC(=S)N(c1ccccc1)N2 (stereo unspecified),4.5,1.6,-2.9,27.9,-9.4,5.7,·,·
O=C(O)CCCC(=O)N1N=C(c2c(-c3ccccc3)c3cc(Cl)ccc3[nH]c2=O)CC1c1cccs1 (stereo unspecified),10.7,-0.2,-0.5,1.4,-1.9,25.4,·,·
Cc1cn(CC2COC(C)(C)O2)c(=O)[nH]c1=O (stereo unspecified),6.5,0.7,-2.9,13.6,-6.6,37.9*,-1.7,10.4
CC(C)OC(=O)c1cc2c(ccn2C)n1CC(=O)N(Cc1ccccc1)c1ccc(F)cc1,3.1,-0.9,9.4,19.7,19.9,37.8*,-11.9,-38.0
COc1ccccc1NC(=O)CSc1nc2c(sc3ccccc32)c(=O)n1CCN(C)C,9.8,-0.2,1.7,4.7,-22.5,-17.0,·,·
Cc1cc(C)c(C(=O)CSc2nnc(-c3ccccc3Br)o2)cc1C,·,0.1,·,·,-12.7,38.9*,0.5,2.8
C1=CC2c3ccccc3NC(c3ccncc3)C2C1 (stereo unspecified),5.7,-2.3,7.4,-14.3,-6.4,12.7,·,·
